# Wee1 degr inh: Wee1 degradation inhibitors, primary screen, cell-based, HeLa, Wee1K328M-luciferase, luminescence; Wee1-like protein kinase (Homo sapiens), P30291; HeLa Luc-Wee1K328M stability; 100% = proteasome inhibitor MG132 effect; reporter increase, % at 5 µM; actives 1.2% (n = 220,000); AID 1321, 2008;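 active = activation above the mean of all tested compounds plus 3 SD, set per screening run, cut at about 8.8% in these data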;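 note: cells exposed to compound for 20 h before luminescence read; 0% = DMSO alone and 100% = MG132 at 30 µM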
# Tb hexokinase: Trypanosoma brucei hexokinase 1 inhibitors, primary screen, biochemical, G6PDH-coupled NADH absorbance, MLSCN library; hexokinase 1 [Trypanosoma brucei]; recombinant TbHK1, G6PDH-coupled NADH A340; inhibition, % at 10 µM; actives 0.11% (n = 220,000); AID 1430, 2008;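 active = inhibition of 50% or more in the single-dose primary screen; inactive = inhibition below 50%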
# 14-3-3 Bad PPI: inhibitors of 14-3-3 zeta/Bad binding, primary screen, biochemical, TR-FRET, bovine 14-3-3 zeta | 14-3-3 protein zeta/delta (Bos taurus), P63103 | TR-FRET 14-3-3zeta/Dy647-pBad peptide displacement, 1 h | inhibition, % at 21.7 µM | actives 0.71% (n = 220,000) | AID 781, 2007;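 active = inhibition above about 70%, limit read from the data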;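 note: 0% = full 14-3-3 plus peptide FRET controls and 100% = background without 14-3-3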
# MDM2 E3 inh: MDM2-luciferase reporter signal enhancers, primary screen, MDM2 E3 ligase inhibitor project, cell-based, luminescence, 1536-well | signal enhancement, % at 5 µM | actives 0.11% (n = 210,000) | E3 ubiquitin-protein ligase Mdm2 (Homo sapiens), Q00987 | AID 1230, 2008 | cell-based MDM2 ubiquitination luciferase reporter, 2 h; 0 = plate control, 100 = twice control, blank-subtracted;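 active = signal enhancement of 30% or more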;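 note: luminescence tracks abundance of the self-degrading MDM2-luciferase fusion protein; higher signal means inhibition of MDM2 E3 ligase activity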
#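 Timing – 2 h compound exposure at 37 °C · Assay system – mammalian cells stably expressing self-ubiquitinating, self-degrading MDM2 E3–luciferase fusion · Amount – 2000 cells seeded into each well · Measure – % luminescence enhancement versus blank-corrected plate control mean · Measured by – SteadyLite luminescence, 15 min reagent step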
# Hck Nef HTS: inhibitors of Nef-activated human Hck kinase, primary screen, biochemical, Z-Lyte FRET, 384-well, Hck-YEEI; Tyrosine-protein kinase HCK (Homo sapiens), P08631; inhibition, % at 20 µM; Recombinant Hck-YEEI plus Nef, Z-Lyte FRET kinase assay; AID 463187, 2010; actives 0.68% (n = 220,000);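 active = Hck-Nef kinase inhibition above about 50%, limit read from the data; inactive = inhibition below that limit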;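 note: 0% = DMSO with Hck plus Nef and 100% = Hck alone without Nef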
# Target sequence (P08631 whole entry, looked up): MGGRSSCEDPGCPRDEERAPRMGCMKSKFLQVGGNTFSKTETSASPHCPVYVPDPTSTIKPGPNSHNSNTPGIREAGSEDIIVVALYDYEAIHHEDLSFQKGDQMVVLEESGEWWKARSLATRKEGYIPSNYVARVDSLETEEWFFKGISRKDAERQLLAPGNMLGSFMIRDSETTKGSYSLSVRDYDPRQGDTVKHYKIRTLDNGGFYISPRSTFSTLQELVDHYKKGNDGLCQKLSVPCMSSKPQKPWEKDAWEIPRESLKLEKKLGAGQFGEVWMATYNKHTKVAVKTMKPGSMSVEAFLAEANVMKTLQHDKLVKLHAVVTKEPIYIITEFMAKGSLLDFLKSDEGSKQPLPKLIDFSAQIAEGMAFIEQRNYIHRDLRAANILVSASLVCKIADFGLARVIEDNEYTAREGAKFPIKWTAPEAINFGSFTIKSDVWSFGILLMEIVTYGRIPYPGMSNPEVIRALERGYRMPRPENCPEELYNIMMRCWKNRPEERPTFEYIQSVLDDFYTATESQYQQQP
# Hck Nef conf: retest of Hck:Nef kinase inhibitor hits, confirmation, biochemical, Z-Lyte FRET, 384-well, p-Tyr peptide counterscreen. AID 463188, 2010. calls only at 10 µM. actives 28% (n = 1,300). Recombinant Hck-YEEI:Nef, Z-Lyte FRET kinase assay. shares compounds with Hck Nef HTS;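 active = average inhibition of at least 50%, with Z-scores no higher than 3 in both the phospho-tyrosine peptide and fluorescence counterscreens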
# * hit, by the source's call; i = inactive; nt = no result given; + = active, no number; [ ] = remark or other dose. Most compounds without a hit are left out; they make up all but 2.7% or so of the library.
SMILES,Wee1 degr inh,Tb hexokinase,14-3-3 Bad PPI,MDM2 E3 inh,Hck Nef HTS,Hck Nef conf
COCCNc1nc(-c2cc(C)n(CCc3ccc(OC)cc3)c2C)cs1,3,-14,60,-10,51*,i
CC(=O)Oc1cc2cccc(OC(C)=O)c(=O)c2c(OC(C)=O)c1OC(C)=O,1,-3,75*,-8,13,nt
Cc1ccc(/C=C2\SC(=S)N(/N=C/c3cc([N+](=O)[O-])ccc3O)C2=O)o1,-1,44,-12,-23,142*,+
CSc1ncc(CO)n1Cc1ccccc1,2,6,-10,-17,20,nt
C=CCc1ccc(OCCOCCOc2cccc3ccc(C)nc23)c(OC)c1,8,-3,74*,7,1,nt
COc1ccc(CNC(=O)CSc2ncnc3nc[nH]c23)cc1,0,9,6,-4,0,nt
COc1ccccc1C(=O)Oc1ccc2c(c1)O/C(=C\c1ccncc1)C2=O,-2,-6,37,2,76*,+
Cc1cc(C(=O)N/N=C2\CC(=O)c3ccccc32)c(C)n1-c1ccc(F)cc1,2,-21,-2,11,53*,i
Cc1nc(NC(=O)c2ccccc2)sc1-c1csc(Nc2ccc(Cl)cc2)n1,-1,-24,70*,8,-1,nt
COc1ccc(-n2c(COc3cccc4cccnc34)nnc2SCC(=O)O)cc1,0,-7,-2,-23,-4,nt
Cc1cc(O)c(C(=O)/C=C/c2cccc([N+](=O)[O-])c2)c(=O)o1,1,-32,-7,-4,108*,i
Cc1ccc(/C=[N+](\[O-])c2ccc(N(C)C)cc2)c2nsnc12,-2,-9,-20,-12,-56,nt
COc1ccccc1N1CCN(C(=O)C2CCCO2)CC1 (stereo not given),-2,-6,-6,-5,1,nt
COc1ccc(CN(CCCN2CCOCC2)C(=O)Nc2ccccc2)cc1OC,0,-10,-11,-17,1,nt
C/C(=N\Nc1ccc(C(=O)c2c(C)cc3ccccn23)cc1[N+](=O)[O-])c1ccc(O)cc1,0,-31,7,nt,8,nt
COc1ccc(OC)c(C(c2nnnn2C2CCCC2)N2CCN(c3ccc(F)cc3)CC2)c1 (stereo not given),-3,-3,40,-11,0,nt
CC(NC(=S)Nc1ccccc1Cl)C(c1ccccc1)N1CCOCC1 (stereo not given),9.2*,3,-17,-14,-3,nt
Cc1cc2cc3c(cc2nc1SCC(=O)OC(C)C)OCCO3,1,-3,91*[fluorescence artefact?],-6,8,nt
O=C(Cn1nc(C(=O)O)c2ccccc2c1=O)Nc1nc(-c2ccccc2)cs1,0,-6,2,-14,52*,i
Cc1ccc(NC(=O)CN2C(=O)S/C(=C\c3cccn3-c3cccc(C(=O)O)c3)C2=O)c(C)c1,-3,0,1,-12,78*,+
N=C1S/C(=C\c2ccc(-c3ccccc3C(=O)O)o2)C(=O)N1c1ccc2c(c1)OCO2,0,4,70,-3,85*,+
CCN1C(=O)/C(=C\c2cn(-c3ccccc3)nc2-c2cccnc2)SC1=S,-3,-11,78*,-12,60*,i
CC(=O)OCC1=C(C(=O)O)N2C(=O)C(NC(=O)C(C)Cn3nc(C)c(Cl)c3C)C2SC1 (stereo not given),-2,12,36,nt,70*,i
O=C(Nc1ccc(NC(=O)C2CC2)nc1)c1cccc(F)c1,0,2,0,-4,3,nt

# Source: PubChem (several laboratories)
